≈ marks a conversion by molar mass, not a printed value.

The record followed here is ChEMBL document CHEMBL2057186, “Application of the bicyclo[1.1.1]pentane motif as a nonclassical phenyl ring bioisostere in the design of a potent and orally active γ-secretase inhibitor” (J Med Chem, 2012).

For one data set, the target named is T1, Cytochrome P450 1A2 (Homo sapiens, UniProt P05177).
T1 sequence (P05177 whole entry): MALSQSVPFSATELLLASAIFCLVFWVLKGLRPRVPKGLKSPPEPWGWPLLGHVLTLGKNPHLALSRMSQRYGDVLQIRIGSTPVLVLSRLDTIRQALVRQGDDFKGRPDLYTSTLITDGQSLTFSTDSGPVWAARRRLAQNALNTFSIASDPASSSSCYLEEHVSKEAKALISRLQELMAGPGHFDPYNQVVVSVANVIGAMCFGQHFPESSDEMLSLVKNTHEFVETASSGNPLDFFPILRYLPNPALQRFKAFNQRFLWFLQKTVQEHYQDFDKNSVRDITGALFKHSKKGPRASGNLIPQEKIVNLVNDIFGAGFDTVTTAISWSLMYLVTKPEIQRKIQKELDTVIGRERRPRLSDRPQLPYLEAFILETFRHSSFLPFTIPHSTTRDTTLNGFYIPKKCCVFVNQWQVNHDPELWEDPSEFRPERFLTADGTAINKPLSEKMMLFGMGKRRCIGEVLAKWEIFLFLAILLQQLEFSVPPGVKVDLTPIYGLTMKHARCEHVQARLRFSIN
Nature of the data set: Inhibition of CYP1A2 in human liver microsomes using tacrine as substrate. In kind it is ADME, Microsome.

Another data set relates to Mus musculus. Nature of the data set: Antialzheimer activity in 129/sve mouse assessed as reduction in amyloid beta40 level in plasma at 30 mg/kg, po administered as single dose measured at 1 hr by ELISA relative to vehicle treated control. On the set-up: scale not given: the % may be the effect or the level left. It counts as functional. In outline:
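Wild-type male 129/sve mice received a single oral dose in Phosal 50 PG/Tween 80 vehicle. Aβ40 was measured in brain, CSF and plasma and Aβ42 in brain over a time course. Levels are expressed as % of vehicle-treated animals. Values are mean ± SEM, n = 5 or 8 per time point.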

The next data set concerns the target Cytochrome P450 2C9 (Homo sapiens, UniProt P11712). Nature of the data set: Inhibition of CYP2C9 in human liver microsomes using diclofenac as substrate. In kind it is ADME, Microsome.
Data set [1] can be described thus: Thermodynamic solubility of the compound at pH 7.4. It counts as physicochemical. The settings on record: buffer, read-out: Therm_solubility. The procedure, abridged:
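Thermodynamic solubility was measured in aqueous buffer at pH 6.5 and at pH 7.4.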

The next data set is filed under the species Homo sapiens. Nature of the data set: Selectivity for human gamma-seretase over notch signalling protein.
Data set [2] can be described thus: Ratio of drug level in brain to plasma in 129/sve mouse at 30 mg/kg, po administered as single dose by LC-MS/MS analysis. Set-up: dose 30 mg/kg, route oral. In kind it is ADME, organism-based. Conditions: read-out: BPR; call rule not given here. In outline:
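Wild-type male 129/sve mice were dosed orally once in 98% Phosal 50 PG/2% Tween 80. Brain/plasma ratio was taken as AUC_brain/AUC_plasma, using mean-concentration AUCs from a nonserial design.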

The nature of data set [3]: Tmax in 129/sve mouse cerebrospinal fluid at 30 mg/kg, po administered as single dose by LC-MS/MS analysis. In kind it is ADME, organism-based. On the set-up: dose 30 mg/kg, route oral. The procedure, abridged:
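Single-dose oral PK in wild-type male 129/sve mice. Formulation was 98% (v/v) Phosal 50 PG with 2% Tween 80. Compound was measured in plasma, brain and CSF. Values are means ± standard deviations (n = 4 or 5).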

Chain of Cytochrome P450 2C9 (P11712 whole entry): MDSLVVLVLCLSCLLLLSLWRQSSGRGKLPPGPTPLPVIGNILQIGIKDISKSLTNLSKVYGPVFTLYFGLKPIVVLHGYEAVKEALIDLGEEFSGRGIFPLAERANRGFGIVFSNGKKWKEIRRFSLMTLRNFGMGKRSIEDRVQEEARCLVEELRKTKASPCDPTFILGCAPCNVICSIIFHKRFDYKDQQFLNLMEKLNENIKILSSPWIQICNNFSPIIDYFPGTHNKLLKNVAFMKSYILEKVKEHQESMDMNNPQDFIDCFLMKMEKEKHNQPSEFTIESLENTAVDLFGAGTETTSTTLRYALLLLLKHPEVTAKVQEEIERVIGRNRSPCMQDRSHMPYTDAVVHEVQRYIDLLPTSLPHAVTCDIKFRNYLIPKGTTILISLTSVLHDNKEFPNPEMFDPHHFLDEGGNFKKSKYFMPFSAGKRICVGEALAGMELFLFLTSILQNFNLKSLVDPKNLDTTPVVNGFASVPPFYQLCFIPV

On to `NC(=O)[C@@H](CCC(F)(F)F)N(CC12CC(c3ncon3)(C1)C2)S(=O)(=O)c1ccc(Cl)cc1`, for which the “inhibition (INH)” value against Cytochrome P450 1A2 and at Cytochrome P450 2C9 was “Not Active” throughout. For the same compound, the Activity in the data set on Mus musculus worked out at 59%. For the same compound, the solubility thermodynamic in data set [1] was determined as 29.4 µM (≈ 14.5 µg/mL). This compound came in with a Selectivity Index in the data set listed under Homo sapiens of 178. The Kp in data set [2] was found to be 0.84. For the same compound, in data set [3], the time of peak concentration (Tmax) turned out to be 1 h.

As a reminder, the Tmax is the time from dosing to the highest level.
